Experimental data: paper PMC3984342 (mAbs, 2013)
Like-named read-outs stand apart in the source and are kept apart here.

Columns and labels:
[1] = METH alone, no antibody; ref Riviere et al.[21]; cited from earlier work
[2] = Modified radioimmunoassay; assay type: binding; details: modified RIA, [3H]-METH tracer, complete inhibition curve
[3] = Isothermal titration calorimetry; assay type: binding
How it was run: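 For isothermal titration calorimetry, 86 μM METH was titrated into 5 μM antibody at 307 rpm. Each run had 28 injections of 10 μL, spaced 200 s, at 37 °C in PBS pH 6.5. A one-site model gave N, ΔH, ΔS and the association constant (the reciprocal of KD). Activity was derived from N and molecular weights, with 2.07 μg METH/mg mAb taken as 100% active.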

[4] = Ch-mAb7F9 pharmacokinetics in rats; assay type: in vivo, Male, Sprague Dawley rats; details: for ClT / Vdss / t1/2λz: rat
How it was run: (§1)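 Male Sprague Dawley rats (n = 12/group), housed individually, got a single IV antibody dose via tail vein over about 2 min. The dose was ultracentrifuged (~100,000 g, 1 h, 5 °C) and diluted in PBS (15 mM sodium phosphate, 150 mM NaCl). METH 1 mg/kg (in 0.9% NaCl) or saline was given SC 24 h later. Six tail-vein samples were drawn over 3 wk. Non-compartmental sparse-sampling analysis used mean concentration per time point: ClT = D/AUC, Vdss = D·AUMC/AUC², […].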

[5] = METH pharmacokinetics in rats after anti-METH mAb treatment; assay type: in vivo, Male, Sprague Dawley rats; details: rat
How it was run: as §1

[6] = assay type: in vivo, Male, Sprague Dawley rats; details: rats, single antibody dose, throughout the study
How it was run: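 Body weights and general health observations were recorded for each rat throughout the 3-week study after the single IV antibody dose and 24-h SC challenge. Body weight and hematocrit are given as mean ± standard deviation.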

[7] = GLP in vivo rat toxicology study
[8] = GLP human tissue cross-reactivity study; details: human tissues, results not shown
[9] = Preliminary surface plasmon resonance study of on-off rates; assay type: binding; details: data not shown
[10] = Prediction of human elimination half-life from rat values; set-up: species or system humans; details: extrapolated from rat: human ClT about one-third of rat, similar Vdss
[11] = ch-mAb7F9 15 mg/kg IV, saline challenge
[12] = ch-mAb7F9 15 mg/kg IV, with METH 1 mg/kg SC 24 h later
[13] = ch-mAb7F9 150 mg/kg IV, saline challenge
[14] = ch-mAb7F9 150 mg/kg IV, with METH 1 mg/kg SC 24 h later

(+)-methamphetamine
METH ClT [1]: 181400 mL/day/kg | METH Vdss [1]: 9 L/kg | METH t1/2λz [1]: 1.1 h

B1: ch-mAb7F9: human-mouse chimeric anti-METH monoclonal antibody; mAb7F9 variable region joined to human IgG2κ constant domains (antibody, V domains shown)
VH: EIQLQQSGPELGKPGASVKVSCRASGFSFADYYIYWVKQSHGKSLELIGYIDPFNGGDTYNQIFKGKATLTVDKSSSTAFMYLNSLTSEDSAVYYCAAFRNPSFDFWGQGTTLTVSS
VL: QIVLIQSPPIMSASPGEKVTLTCSASSSVSSRYLYWYQQKPGSSPKLWIYGTSNLASGVPARFSGSGSGTSFSLTISSMEAEDAASYFCHQWSSFPFTFGSGTKLEIK
Kd [2]: 6.9 nM | average activity (capacity for binding METH per quantity of mAb) ([3]; first GMP-compliant lot, converted from ITC stoichiometry): 1.96 μg METH bound per mg mAb | Kd ([3]; read-out: KD (ITC, average), ITC, 37 °C, PBS pH 6.5): 49 nM | ClT [4, 11]: 6.9 mL/day/kg | Vdss [4, 11]: 0.1084 L/kg | t1/2λz [4, 11]: 262 h | ClT [4, 12]: 6.1 mL/day/kg | Vdss [4, 12]: 0.1151 L/kg | t1/2λz [4, 12]: 314 h | ClT [4, 13]: 6.5 mL/day/kg | Vdss [4, 13]: 0.1083 L/kg | t1/2λz [4, 13]: 276 h | ClT [4, 14]: 7.6 mL/day/kg | Vdss [4, 14]: 0.1082 L/kg | t1/2λz [4, 14]: 235 h | t1/2λz (range over groups) ([4]; rats, current studies, 15 and 150 mg/kg): 240 to 312 h | decrease of METH clearance compared with mAb7F9 ([5]; 150 mg/kg mAb dose): approximately 50% | METH ClT ([5]; METH 1 mg/kg SC 24 h after mAb 15 mg/kg IV): 13800 mL/day/kg | METH ClT ([5]; METH 1 mg/kg SC 24 h after mAb 150 mg/kg IV): 926 mL/day/kg | decrease of METH Vdss compared with METH alone ([5]; ch-mAb7F9 15 mg/kg): ~ 5 fold | increase in METH t1/2λz compared with METH alone ([5]; ch-mAb7F9 15 mg/kg): 2.1 fold | decrease of METH ClT compared with METH alone ([5]; ch-mAb7F9 15 mg/kg (low dose)): 13 fold | decrease of METH Vdss compared with METH alone ([5]; ch-mAb7F9 150 mg/kg): ~25 fold | increase in METH t1/2λz compared with METH alone ([5]; ch-mAb7F9 150 mg/kg): 5.9 fold | decrease of METH ClT compared with METH alone ([5]; ch-mAb7F9 150 mg/kg (high dose)): 196 fold | health changes (eating behavior, body weight) [6]: no significant health changes | elimination half-life ([7]; GLP rat toxicology study, samples for 56 d, results not shown): 190 to 288 h | no-observed-adverse-effect level, NOAEL ([7]; rat, single doses, GLP): 400 mg/kg | tissue staining [8]: the staining was cytoplasmic | on-off rates of METH binding [9]: both reactions are fast | predicted t1/2λz in humans [10]: ≤ 3 wk
